Assay results pooled from the literature.
Each line is one published result; the experiments were not run side by side.
SMARCA2: SWI/SNF-related matrix-associated actin-dependent regulator of chromatin subfamily A member 2 (SMARCA2, Homo sapiens, UniProt P51531)
PADI2: Protein-arginine deiminase type-2 (PADI2, Homo sapiens, UniProt Q9Y2J8)
BRAF V600E: Serine/threonine-protein kinase B-raf (BRAF, Homo sapiens, UniProt P15056, V600E)
Blk: Tyrosine-protein kinase Blk (Blk, Mus musculus, UniProt P16277)
DRD2: D(2) dopamine receptor (DRD2, Homo sapiens, UniProt P14416)
BPTF: Nucleosome-remodeling factor subunit BPTF (BPTF, Homo sapiens, UniProt Q12830)

With `O=c1nc2n(c3cccc(Cl)c13)CC/C2=C\c1ccccc1` the ΔTm was 2.14 °C (SMARCA2; thermal stability, DSF; 100 µM).
`CC(C)(C)n1nnc([C@H](CCCNC(=N)CF)NC(=O)c2ccc(-c3ccccc3)cc2)n1` gave a kinact/KI of 189 M⁻¹ s⁻¹ (PADI2; enzyme activity, inhibitor).
`Cc1ccc(C(CS(=O)(=O)c2ccccc2)=NNc2nc(C)c(N=Nc3ccccc3)s2)cc1` has an inhibition of 26% (BRAF V600E; enzyme activity, inhibitor, ATP luminescence; 10 nM).
The kinact/KI of `N=C(CCl)NCCC[C@H](NC(=O)c1ccccc1)c1nn[nH]n1` is reported as 14.5 M⁻¹ s⁻¹ (PADI2; enzyme activity, inhibitor).
`Cc1ccc(Nc2nccc(N(C)c3ccc4c(C)n(C)nc4c3)n2)cc1S(N)(=O)=O` has an inhibition of 73% (Blk; enzyme activity, inhibitor; 10 µM).
`Cc1ccc(C(CS(=O)(=O)c2ccccc2)=NNc2nc(C)c(N=Nc3cccc(C)c3)s2)cc1` gave an inhibition of 35% (BRAF V600E; enzyme activity, inhibitor, ATP luminescence; 10 nM).
The ΔTm of `CCC(/C=C1\CCn2c1nc(=O)c1cc(OC)ccc12)CC` is reported as 0.14 °C (SMARCA2; thermal stability, DSF; 100 µM).
`NC1=NCC(c2cccc3ccccc23)OC1` (centres unmarked) gave a ΔTm of 0.63 °C (Beta-secretase 1 (BACE1, Homo sapiens, UniProt P56817); thermal stability, DSF; 2.1 mM, pH 5.4).
`Cc1ccc(C(CS(=O)(=O)c2ccccc2)=NNC2=NC(=O)C(=NNc3ccc([N+](=O)[O-])cc3)S2)cc1` gave an inhibition of 72% (BRAF V600E; enzyme activity, inhibitor, ATP luminescence; 1 µM).
With `CCC(/C=C1\CCn2c1nc(=O)c1cc(O)ccc12)CC` the ΔTm was -0.28 °C (SMARCA2; thermal stability, DSF; 100 µM).
For `CCCOc1ccc(OC)c(F)c1C(=O)c1ccc(C(=O)N[C@@H]2CNC[C@H]2NC(=O)c2ccc3[nH]ncc3c2)cc1`, the remaining activity was 42% (Blk; enzyme activity, inhibitor; 10 µM).
`N=C(CCl)NCCC[C@H](NC(=O)c1ccc(-c2ccccc2)cc1)c1nn[nH]n1` gave a kinact/KI of 37.2 M⁻¹ s⁻¹ (PADI2; enzyme activity, inhibitor).
With `CCC(/C=C1\CCn2c1nc(=O)c1ccc(Cl)cc12)CC` the ΔTm was -2.09 °C (SMARCA2; thermal stability, DSF; 100 µM).
`COc1cc2ncnc3c2cc1OCCOCCOc1c(Cl)cccc1N3` gave a remaining activity of 15% (Epidermal growth factor receptor (EGFR, Homo sapiens, UniProt P00533, del746-750); enzyme activity, inhibitor, radiometric; 1 µM).
`COc1cc(CNCCc2c[nH]c3ccccc23)cc(Cl)c1OCC(N)=O` has an inhibition of 30.3% (DRD2; enzyme activity, inhibitor; 10 µM).
`CC(=O)N[C@H]1CSSC[C@@H](C(=O)N[C@H](Cc2c[nH]c3ccccc23)C(N)=O)NC(=O)[C@@H](Cc2ccccc2)NC(=O)[C@H](CCCNC(=N)N)NC1=O` gave an Emax of 0% (Melanocortin receptor 3 (MC3R, Homo sapiens, UniProt P41968); cAMP, agonist; HEK293; 3 min).
With `Cc1ccc(C(CS(=O)(=O)c2ccccc2)=NN=C2N=C(c3ccc(C)cc3)CS2)cc1` the inhibition was 22% (BRAF V600E; enzyme activity, inhibitor, ATP luminescence; 10 nM).
The kinact/KI of `CC(C)(C)n1nnc([C@H](CCCNC(=N)CF)NC(=O)c2ccccc2C(=O)O)n1` is reported as 2020 M⁻¹ s⁻¹ (PADI2; enzyme activity, inhibitor).
With `C[S+]([O-])c1ccc(-c2nc(-c3ccncc3)c(-c3ccc(F)cc3)[nH]2)cc1` (centres unmarked) the ΔTm was 0.31 °C (SMARCA2; thermal stability, DSF; 10 µM).
With `CCN1CCCn2c1nc1c2c(=O)n(C)c(=O)n1C` the inhibition was 5% (Adenosine receptor A3 (ADORA3, Homo sapiens, UniProt P0DMS8); ligand displacement, radioligand; 10 µM, cell membranes).
`Cc1ccc(C(CS(=O)(=O)c2ccccc2)=NNc2nc(-c3ccc(OCCCCOc4ccc(-c5csc(NN=C(CS(=O)(=O)c6ccccc6)c6ccc(C)cc6)n5)cc4)cc3)cs2)cc1` has an inhibition of 91% (BRAF V600E; enzyme activity, inhibitor, ATP luminescence; 10 µM).
With `NCCCC[C@H](NC(=O)[C@@H]1CCCN1C(=O)[C@@H]1CSSC[C@H](NC(=O)CNC(=O)CNC(=O)CN)C(=O)N[C@@H](Cc2ccc(O)cc2)C(=O)N[C@@H](Cc2ccccc2)C(=O)N[C@@H](CCC(N)=O)C(=O)N[C@@H](CC(N)=O)C(=O)N1)C(=O)NCC(N)=O` the Emax was roughly 100% (Vasopressin V2 receptor (AVPR2, Homo sapiens, UniProt P30518); cAMP, agonist, TR-FRET; CHO-K1).
`Cc1cnc(NC2CCOCC2)nc1-n1cnc(C(=O)NC(CN)c2cc(F)cc(Cl)c2)c1` (centres unmarked) gave a remaining activity of 106% (Blk; enzyme activity, inhibitor, radiometric; 1 µM).
For `CC(C)(C)c1nc(-c2cccc(NS(=O)(=O)c3c(F)cccc3F)c2F)c(-c2ccnc(N)n2)s1`, the inhibition was 58% (BRAF V600E; enzyme activity, inhibitor, ATP luminescence; 0.1 µM).
`Cc1ccc(C(=O)Nc2ccc(CN3CCN(C)CC3)c(C(F)(F)F)c2)cc1C#Cc1cnc2cccnn12` has a remaining activity of 95% (Microtubule-associated serine/threonine-protein kinase 1 (MAST1, Homo sapiens, UniProt Q9Y2H9); enzyme activity, inhibitor; 23.5 nM).
With `Oc1ccc(-c2nc(-c3ccncc3)c(-c3ccc(F)cc3)[nH]2)cc1` the ΔTm was 0.18 °C (BPTF; thermal stability, DSF; 10 µM).
The remaining signal of `Nc1ncnc2occ(-c3ccc(NC(=O)Nc4cc(C(F)(F)F)ccc4F)cc3)c12` is reported as 11% (Epidermal growth factor receptor (EGFR, Homo sapiens, UniProt P00533, G719S); cell-free assay; 20 µM).
With `NS(=O)(=O)c1ccc(Nc2nc(-c3ccc(F)cc3)c3ccccc3n2)cc1` the remaining binding was 74% (SMARCA2; binding, competition with immobilised ligand; 1 µM).
`Cc1ccc(C(CS(=O)(=O)c2ccccc2)=NNC(N)=S)cc1` has an inhibition of 88% (BRAF V600E; enzyme activity, inhibitor, ATP luminescence; 10 µM).
For `Cc1cc2c(cc1N1C(=O)c3cccc4c(Cl)ccc(c34)C1=O)n(C)c(=O)n2C`, the ΔTm was 0 °C (BPTF; thermal stability, DSF; 10 µM).
`CC(C)(C)C/C=C1\CCn2c1nc(=O)c1c(Cl)cccc12` gave a ΔTm of 1.61 °C (SMARCA2; thermal stability, DSF; 100 µM).
With `N=C(CF)NCCC[C@H](NC(=O)c1ccccc1C(=O)O)c1nn[nH]n1` the kinact/KI was 42.5 M⁻¹ s⁻¹ (PADI2; enzyme activity, inhibitor).
For `CCC(/C=C1\CCn2c1nc(=O)c1ccc(OC)cc12)CC`, the ΔTm was 0 °C (SMARCA2; thermal stability, DSF; 100 µM).
For `Cc1cnc(Nc2ccc(OCCN3CCCC3)cc2)nc1Nc1cccc(S(=O)(=O)NC(C)(C)C)c1`, the ΔTm was -0.09 °C (SMARCA2; thermal stability, DSF; 10 µM).
With `CC/C=C1\CCn2c1nc(=O)c1c(Cl)cccc12` the ΔTm was -1.47 °C (SMARCA2; thermal stability, DSF; 100 µM).
`Cc1ccc(NC(=O)c2ccc(C)c(C(F)(F)F)c2)cc1C#Cc1nn(C2CCC(O)CC2)c2ncnc(N)c12` (centres unmarked) gave a remaining signal of 49% (Dual specificity mitogen-activated protein kinase kinase 4 (Map2k4, Mus musculus, UniProt P47809); cell-free assay; 10 µM).
`CN(C)/C=C1\CCCn2c1nc(=O)c1c(Cl)cccc12` gave a ΔTm of 0.49 °C (SMARCA2; thermal stability, DSF; 100 µM).
`CC(C)c1ccccc1OCCOCC(O)CN1CCN(c2cccc(C(F)(F)F)c2)CC1` (centres unmarked) has an inhibition of 37.8% (DRD2; enzyme activity, inhibitor; 10 µM).
